Results from ChEMBL document CHEMBL2396650, “A potent small-molecule inhibitor of the MDM2-p53 interaction (MI-888) achieved complete and durable tumor regression in mice” (J Med Chem, 2013).
One block for each compound: values may come before it. Calls of active or inactive are those of the source. The rule behind the calls is not given here.

How the values were obtained:
Liver microsomes [1] = assay: Half life in rat liver microsomes; type: ADME, Microsome
Outline: (§1)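 Half-life determined by incubation in mouse, rat and human liver microsomes; T1/2 in minutes.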

Liver microsomes [2] = assay: Half life in human liver microsomes; type: ADME, Microsome; outline: as §1
Liver = assay: Half life in mouse liver microsomes; type: ADME, Microsome; outline: as §1
Rattus norvegicus [3] = assay: Cmax in Sprague-Dawley rat at 25 mg/kg, po; type: ADME, organism-based; set-up: dose 25 mg/kg, route oral; conditions: in vivo
RS4-11 = assay: Antitumor activity against human RS4:11 cells xenografted in mouse assessed as tumor regression at 200 mg/kg, po qd administered for 3 weeks measured after 26 days; type: functional, organism-based; set-up: dose 200 mg/kg
Outline: (§2)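 RS4;11 acute leukemia xenografts in mice; dosing began when tumors averaged 150 mm3. Oral gavage of 100 or 200 mg/kg once daily for 3 weeks. Tumor volume tracked during and after dosing; body weight and signs of toxicity monitored throughout.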

Rattus norvegicus [4] = assay: AUC (0 to t) in Sprague-Dawley rat at 25 mg/kg, po; type: ADME, organism-based, Plasma; set-up: dose 25 mg/kg, route oral; conditions: in vivo
SJSA-1 [5] = assay: Antitumor activity against human SJSA1 cells xenografted in SCID mouse assessed as tumor growth inhibition at 30 mg/kg, po qd measured after 2 weeks; type: functional, organism-based; set-up: dose 30 mg/kg
SJSA-1 [6] = assay: Antitumor activity against human SJSA1 cells xenografted in SCID mouse assessed as upregulation of p21 expression in tumor at 100 mg/kg, po measured at 24 hrs by Western blot analysis; type: functional, organism-based; set-up: dose 100 mg/kg
SJSA-1 [7] = assay: Induction of apoptosis in human SJSA1 cells xenografted in SCID mouse assessed as PARP cleavage at 100 mg/kg, po measured at 24 hrs by Western blot analysis; type: functional, organism-based; set-up: dose 100 mg/kg
[8] = Antitumor activity against human RS4:11 cells xenografted in mouse assessed as tumor growth inhibition at 200 mg/kg, po qd administered for 3 weeks measured after 4 days relative to vehicle-treated control; type: functional; conditions: read-out: TGI; outline: as §2
Mus musculus [9] = assay: Toxicity in mouse xenografted with human RS4:11 cells assessed as body weight loss at 100 to 200 mg/kg, po qd after 3 weeks; type: organism-based, RS4:11 cell; set-up: dose 100-200 mg/kg, route oral; conditions: in vivo, 504 h; outline: as §2
SJSA-1 [10] = assay: Antitumor activity against human SJSA1 cells xenografted in SCID mouse assessed as upregulation of p53 expression in tumor at 100 mg/kg, po measured at 3 to 6 hrs by Western blot analysis; type: functional, organism-based; set-up: dose 100 mg/kg
SJSA-1 [11] = assay: Induction of apoptosis in human SJSA1 cells xenografted in SCID mouse assessed as caspase-3 cleavage at 100 mg/kg, po measured at 1 to 6 hrs by Western blot analysis; type: functional, organism-based; set-up: dose 100 mg/kg
SJSA-1 [12] = assay: Induction of apoptosis in human SJSA1 cells xenografted in SCID mouse assessed as caspase-3 cleavage at 100 mg/kg, po measured at 24 hrs by Western blot analysis; type: functional, organism-based; set-up: dose 100 mg/kg
Mus musculus [13] = assay: Toxicity in mouse xenografted with human RS4:11 cells assessed as sign of toxicity at 100 to 200 mg/kg, po qd after 3 weeks; type: organism-based, RS4:11 cell; set-up: dose 100-200 mg/kg, route oral; conditions: in vivo, 504 h; outline: as §2
SJSA-1 [14] = assay: Antitumor activity against human SJSA1 cells xenografted in SCID mouse assessed as upregulation of p53 expression in tumor at 100 mg/kg, po measured at 24 hrs by Western blot analysis; type: functional, organism-based; set-up: dose 100 mg/kg
SJSA-1 [15] = assay: Antitumor activity against human SJSA1 cells xenografted in SCID mouse assessed as tumor growth inhibition at 10 mg/kg, po qd measured after 2 weeks; type: functional, organism-based; set-up: dose 10 mg/kg
Mus musculus [16] = assay: Toxicity in SCID mouse xenografted with human SJSA1 cells assessed as body weight loss at 10 to 100 mg/kg, po qd measured after 2 weeks; type: organism-based, SJSA-1; set-up: dose 10-100 mg/kg, route oral; conditions: in vivo, 336 h
SJSA-1 [17] = assay: Induction of apoptosis in human SJSA1 cells xenografted in SCID mouse assessed as PARP cleavage at 100 mg/kg, po measured at 1 to 6 hrs by Western blot analysis; type: functional, organism-based; set-up: dose 100 mg/kg
SJSA-1 [18] = assay: Antitumor activity against human SJSA1 cells xenografted in SCID mouse assessed as upregulation of p21 expression in tumor at 100 mg/kg, po measured at 3 to 6 hrs by Western blot analysis; type: functional, organism-based; set-up: dose 100 mg/kg
SJSA-1 [19] = assay: Antitumor activity against human SJSA1 cells xenografted in SCID mouse assessed as tumor regression at 100 mg/kg, po qd administered for 2 weeks measured for 60 days; type: functional, organism-based; set-up: dose 100 mg/kg
SJSA-1 [20] = assay: Antitumor activity against human SJSA1 cells xenografted in SCID mouse assessed as tumor growth inhibition at 100 mg/kg, po qd administered for 2 weeks measured after 5 days relative to vehicle-treated control; type: functional; conditions: read-out: TGI
SJSA-1 [21] = assay: Antitumor activity against human SJSA1 cells xenografted in SCID mouse assessed as tumor growth inhibition at 100 mg/kg, po qd administered for 2 weeks measured after 10 days; type: functional, organism-based; set-up: dose 100 mg/kg
[22] = Antitumor activity against human RS4:11 cells xenografted in mouse assessed as tumor growth inhibition at 100 mg/kg, po qd administered for 3 weeks measured after 4 days relative to vehicle-treated control; type: functional; conditions: read-out: TGI; outline: as §2
SJSA-1 [23] = assay: Antitumor activity against human SJSA1 cells xenografted in SCID mouse assessed as upregulation of MDM2 expression in tumor at 100 mg/kg, po measured at 3 to 6 hrs by Western blot analysis; type: functional, organism-based; set-up: dose 100 mg/kg
SJSA-1 [24] = assay: Antitumor activity against human SJSA1 cells xenografted in SCID mouse assessed as upregulation of MDM2 expression in tumor at 100 mg/kg, po measured at 24 hrs by Western blot analysis; type: functional, organism-based; set-up: dose 100 mg/kg
Mus musculus [25] = assay: Toxicity in SCID mouse xenografted with human SJSA1 cells assessed as sign of toxicity at 10 to 100 mg/kg, po qd measured after 2 weeks; type: organism-based, SJSA-1; set-up: dose 10-100 mg/kg, route oral; conditions: in vivo, 336 h
Rattus norvegicus [26] = assay: Half life in Sprague-Dawley rat at 25 mg/kg, po; type: ADME, organism-based; set-up: dose 25 mg/kg, route oral; conditions: in vivo

SMILES: CC(C)(C)C[C@@H]1N[C@@H](C(=O)N[C@H]2C[C@@](C)(O)C2)[C@H](c2cccc(Cl)c2F)[C@]12C(=O)Nc1cc(Cl)ccc12
Cmax (Rattus norvegicus [3]): 1726 ng/mL
Activity (RS4-11): Active
AUCt (Rattus norvegicus [4]): 14900 ng·h/mL
TGI (SJSA-1 [5]): Active
Activity (SJSA-1 [6]): inactive
Activity (SJSA-1 [7]): Active
inhibition in vivo at 200 mg/kg [8]: 80%
t1/2 (Liver microsomes [1]): > 1 h
Activity (Mus musculus [9]): Non-toxic
Activity (SJSA-1 [10]): Active
Activity (SJSA-1 [11]): inactive
Activity (SJSA-1 [12]): Active
Activity (Mus musculus [13]): Non-toxic
Activity (SJSA-1 [14]): inactive
TGI (SJSA-1 [15]): inactive
Activity (Mus musculus [16]): Non-toxic
Activity (SJSA-1 [17]): inactive
Activity (SJSA-1 [18]): Active
Activity (SJSA-1 [19]): Active
inhibition in vivo at 100 mg/kg (SJSA-1 [20]): > 70%
TGI (SJSA-1 [21]): Active
inhibition in vivo at 100 mg/kg [22]: 61%
Activity (SJSA-1 [23]): Active
t1/2 (Liver): > 1 h
Activity (SJSA-1 [24]): inactive
Activity (Mus musculus [25]): Non-toxic
t1/2 (Rattus norvegicus [26]): 3.2 h

SMILES: CC(C)(C)C[C@@H]1N[C@@H](C(=O)NCC[C@H](O)CO)[C@H](c2cccc(Cl)c2F)[C@]12C(=O)Nc1cc(Cl)ccc12
Cmax (Rattus norvegicus [3]): 675 ng/mL
AUCt (Rattus norvegicus [4]): 2140 ng·h/mL
t1/2 (Liver microsomes [1]): 0.272 h
t1/2 (Liver microsomes [2]): > 1 h
t1/2 (Liver): > 1 h
t1/2 (Rattus norvegicus [26]): 3.4 h

SMILES: CC(C)(C)C[C@@H]1N[C@@H](C(=O)N[C@H]2CC[C@H](O)C2)[C@H](c2cccc(Cl)c2F)[C@]12C(=O)Nc1cc(Cl)ccc12
t1/2 (Liver microsomes [1]): 0.352 h
t1/2 (Liver microsomes [2]): 0.918 h
t1/2 (Liver): > 1 h

SMILES: CC(C)(C)C[C@@H]1N[C@@H](C(=O)N[C@H]2C[C@@H](O)C2)[C@H](c2cccc(Cl)c2F)[C@]12C(=O)Nc1cc(Cl)ccc12
t1/2 (Liver microsomes [1]): 0.368 h
t1/2 (Liver microsomes [2]): 0.513 h
t1/2 (Liver): 0.343 h

SMILES: CC(C)(C)C[C@@H]1N[C@@H](C(=O)N[C@H]2C[C@](C)(O)C2)[C@H](c2cccc(Cl)c2F)[C@]12C(=O)Nc1cc(Cl)ccc12
t1/2 (Liver microsomes [2]): > 1 h

Further lines, results first:

t1/2 (Liver microsomes [1]): 0.337 h
t1/2 (Liver microsomes [2]): > 1 h
t1/2 (Liver): > 1 h
SMILES: CC(C)(C)C[C@H]1N[C@@H](C(=O)NCC[C@H](O)CO)[C@H](c2cccc(Cl)c2)[C@@]12C(=O)Nc1cc(Cl)c(F)cc12

t1/2 (Liver microsomes [1]): 0.318 h
t1/2 (Liver microsomes [2]): 0.902 h
t1/2 (Liver): > 1 h
SMILES: CC(C)(C)C[C@@H]1N[C@@H](C(=O)N[C@H]2C[C@H](O)C2)[C@H](c2cccc(Cl)c2F)[C@]12C(=O)Nc1cc(Cl)ccc12

t1/2 (Liver microsomes [1]): 0.0633 h
t1/2 (Liver microsomes [2]): 0.067 h
t1/2 (Liver): 0.025 h
SMILES: CC(C)(C)C[C@@H]1N[C@@H](C(=O)N[C@H]2CC[C@@H](O)C2)[C@H](c2cccc(Cl)c2F)[C@]12C(=O)Nc1cc(Cl)ccc12

t1/2 (Liver microsomes [1]): > 1 h
t1/2 (Liver microsomes [2]): > 1 h
t1/2 (Liver): > 1 h
SMILES: CC(C)(C)C[C@@H]1N[C@@H](C(=O)NCC(C)(C)O)[C@H](c2cccc(Cl)c2F)[C@]12C(=O)Nc1cc(Cl)ccc12
